Converted amounts (≈) assume the structure as drawn.
Experiments:
[1] = molecular target: T1, E. coli PBP1a (Escherichia coli, UniProt P02918); assay: PBP competition assay with Bocillin FL; format: binding
T1 sequence (P02918 1-850): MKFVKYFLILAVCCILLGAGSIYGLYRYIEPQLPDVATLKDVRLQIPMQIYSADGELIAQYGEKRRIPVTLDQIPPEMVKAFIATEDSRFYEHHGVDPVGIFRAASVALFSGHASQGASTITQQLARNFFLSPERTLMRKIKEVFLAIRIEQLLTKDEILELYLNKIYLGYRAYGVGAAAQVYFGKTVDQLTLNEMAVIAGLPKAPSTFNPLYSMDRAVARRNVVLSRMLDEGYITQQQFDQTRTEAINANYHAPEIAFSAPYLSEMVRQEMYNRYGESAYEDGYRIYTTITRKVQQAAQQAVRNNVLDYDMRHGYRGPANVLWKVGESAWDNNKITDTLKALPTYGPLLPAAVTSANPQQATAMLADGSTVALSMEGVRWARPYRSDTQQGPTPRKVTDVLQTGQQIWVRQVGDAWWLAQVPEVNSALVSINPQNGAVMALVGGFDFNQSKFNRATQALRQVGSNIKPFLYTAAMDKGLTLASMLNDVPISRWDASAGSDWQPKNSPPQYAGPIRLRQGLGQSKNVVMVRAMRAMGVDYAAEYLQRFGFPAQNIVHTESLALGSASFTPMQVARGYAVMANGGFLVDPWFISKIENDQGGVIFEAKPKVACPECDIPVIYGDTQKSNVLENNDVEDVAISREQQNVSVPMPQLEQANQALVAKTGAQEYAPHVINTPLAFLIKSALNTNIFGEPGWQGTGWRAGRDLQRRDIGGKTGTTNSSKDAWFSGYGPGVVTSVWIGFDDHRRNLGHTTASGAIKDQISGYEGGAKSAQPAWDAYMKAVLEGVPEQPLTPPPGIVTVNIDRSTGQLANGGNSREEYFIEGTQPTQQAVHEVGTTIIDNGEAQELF
Summary of the method: (§1)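 E. coli K-12 or P. aeruginosa 1771 grown in BHI at 35°C to A600 ~1.5. Cells in 50 mM phosphate pH 7.0 were French-pressed; membranes pelleted at 150,000 × g. Membranes (10–20 μg protein) were pre-incubated with test compound 10 min at 30°C, then Bocillin FL (100 μM final) 20 min. SDS-PAGE, fluorescence scan. IC50 in μg/ml from ≥8 concentrations versus no-drug control.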

[2] = molecular target: T2, E. coli PBP2 (Escherichia coli, UniProt P0AD65); assay: PBP competition assay with Bocillin FL; format: binding
T2 sequence (P0AD65 1-633): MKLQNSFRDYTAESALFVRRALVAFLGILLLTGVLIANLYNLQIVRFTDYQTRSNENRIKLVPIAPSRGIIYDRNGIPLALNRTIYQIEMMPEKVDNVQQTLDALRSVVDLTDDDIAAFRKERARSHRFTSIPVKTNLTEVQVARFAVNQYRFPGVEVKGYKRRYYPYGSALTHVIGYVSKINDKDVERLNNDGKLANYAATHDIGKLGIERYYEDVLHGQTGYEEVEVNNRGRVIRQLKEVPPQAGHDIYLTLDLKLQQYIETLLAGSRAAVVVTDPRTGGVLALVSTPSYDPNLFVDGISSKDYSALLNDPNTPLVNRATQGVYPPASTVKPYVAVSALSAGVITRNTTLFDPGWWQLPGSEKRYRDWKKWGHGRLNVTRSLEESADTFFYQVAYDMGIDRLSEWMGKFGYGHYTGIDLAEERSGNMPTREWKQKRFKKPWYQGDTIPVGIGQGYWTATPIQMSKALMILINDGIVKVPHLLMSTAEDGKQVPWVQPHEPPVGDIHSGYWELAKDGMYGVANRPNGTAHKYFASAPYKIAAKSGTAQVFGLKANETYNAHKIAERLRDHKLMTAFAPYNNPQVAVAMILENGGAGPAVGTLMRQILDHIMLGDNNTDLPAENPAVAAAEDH
Summary of the method: as §1

[3] = molecular target: E. coli PBP4 (Escherichia coli, UniProt P24228); assay: PBP competition assay with Bocillin FL; format: binding
Summary of the method: as §1

[4] = molecular target: T3, P. aeruginosa PBP2 (Pseudomonas aeruginosa, UniProt Q9X6V3); assay: PBP competition assay with Bocillin FL; format: binding
T3 sequence (Q9X6V3 1-646): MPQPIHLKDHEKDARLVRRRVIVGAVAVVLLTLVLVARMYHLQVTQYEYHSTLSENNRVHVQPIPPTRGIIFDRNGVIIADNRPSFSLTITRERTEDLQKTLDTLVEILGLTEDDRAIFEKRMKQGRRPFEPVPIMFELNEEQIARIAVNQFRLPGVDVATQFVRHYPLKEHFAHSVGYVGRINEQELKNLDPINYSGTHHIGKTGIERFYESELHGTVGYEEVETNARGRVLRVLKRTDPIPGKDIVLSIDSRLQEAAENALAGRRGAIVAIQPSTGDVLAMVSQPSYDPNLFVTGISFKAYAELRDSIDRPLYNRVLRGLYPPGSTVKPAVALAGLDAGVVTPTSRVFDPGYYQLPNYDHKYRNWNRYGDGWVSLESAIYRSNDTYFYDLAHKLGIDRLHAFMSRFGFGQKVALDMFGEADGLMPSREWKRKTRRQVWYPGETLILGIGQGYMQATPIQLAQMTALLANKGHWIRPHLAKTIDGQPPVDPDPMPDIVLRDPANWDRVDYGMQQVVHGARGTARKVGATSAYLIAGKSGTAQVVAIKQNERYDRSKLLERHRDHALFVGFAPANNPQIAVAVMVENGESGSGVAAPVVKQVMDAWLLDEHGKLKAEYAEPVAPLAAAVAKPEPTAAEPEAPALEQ
Summary of the method: as §1

[5] = system: E. coli; assay: Broth microdilution MIC; format: cell-based; details: Escherichia coli
Summary of the method: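 MICs by CLSI broth microdilution in cation-adjusted Mueller-Hinton broth. Strains grown in BHI broth at 35°C: E. coli K-12, P. aeruginosa 1771 and S. aureus ATCC 29213. H. influenzae Rd grown in BHI with Haemophilus test medium supplement (hemin and β-NAD, 15 μg/ml each).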

SMILES | IC50 [1] | IC50 [2] | IC50 [3] | IC50 [4] | MIC [5]
NC(=O)[C@@H]1CC[C@@H]2CN1C(=O)N2OS(=O)(=O)O [AVI, avibactam] | > 49 µM | 3.47 µM | > 49 µM | 4.15 µM | 8 µg/mL (≈ 30.2 µM)
CC1(C)S[C@@H]2[C@H](/N=C/N3CCCCCC3)C(=O)N2[C@H]1C(=O)O [MEC, amdinocillin] | > 39.9 µM | 0.0615 µM | > 39.9 µM | 0.645 µM | 0.06 to 0.1 µg/mL (≈ 0.184 to 0.307 µM)
CC(C)(O/N=C(\C(=O)N[C@@H]1C(=O)N2C(C(=O)[O-])=C(C[n+]3ccccc3)CS[C@H]12)c1csc(N)n1)C(=O)O [CAZ, ceftazidime] | 27.4 µM | > 45.7 µM | > 45.7 µM | > 45.7 µM | 0.5 µg/mL (≈ 0.915 µM)

Reference: publication PMC4750707 (Antimicrobial Agents and Chemotherapy, 2016)
